Here are results for two compounds from article PMC10041147 (RSC Advances, 2023).

The target in assay [1] is T1, Pseudomonas aeruginosa lectin LecA (Pseudomonas aeruginosa, UniProt Q05097).
T1 sequence (Q05097 1-122): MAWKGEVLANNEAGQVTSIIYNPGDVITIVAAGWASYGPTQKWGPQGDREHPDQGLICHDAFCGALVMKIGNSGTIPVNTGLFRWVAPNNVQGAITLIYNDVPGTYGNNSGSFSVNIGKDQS
The assay can be described thus: Electrochemical. Conditions: LecA sensor, n.b. = no binding; for K d from CV: cyclic voltammetry; for K d from DPV: differential pulse voltammetry. The method, boiled down:
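P. aeruginosa LecA (commercial, ≥70%) coupled at 10 μM for 1 h to an EDC/NHS-activated MUA/DTT layer on a gold nanoparticle–graphene screen-printed electrode, then blocked 30 min with 1% BSA. Sugars titrated in 10 mM PBS with 1 mM CaCl2 and 1 mM MnCl2. Read in 25 mM [Fe(CN)6]3−/4− with 0.2 M KCl at 25 °C. CV: −0.2 to 0.8 V, 0.05 V s−1. DPV: −0.2 to 0.5 V. Reduction-peak Δip fitted to a one-site model.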

A further assay has as its target LecA. Conditions: n.b. = no binding, no reference given; cited from earlier work.
The next assay addresses ConA. Conditions: read-out: Reported Kd; cited from earlier work.

With `OC[C@H]1OC(O)[C@@H](O)[C@@H](O)[C@@H]1O` (some centres unmarked) [mannose (3), mannose], in assay [1], the “K d from CV” value is reported as “n.b” and the “K d from DPV” value is listed as “n.b”. Further, the “Reported Kd” value on LecA is listed as “n.b”. Further, on ConA, the Kd (commonly the concentration at which binding is half-saturated) is 57 µM.

Take mannan [mannan (4)]: in assay [1], the “K d from CV” value is given as “n.b” and the “K d from DPV” value was “n.b”. Moreover, at LecA, the “Reported Kd” value is recorded as “n.b”. Further, on ConA, the Kd was 3 µM.
